Results collected from several papers.
Compare with care: the assays were run in different laboratories.
Target: Tyrosine-protein kinase ZAP-70 (ZAP70, Homo sapiens, UniProt P43403)
Sequence (P43403 1-619, as in one of the studies): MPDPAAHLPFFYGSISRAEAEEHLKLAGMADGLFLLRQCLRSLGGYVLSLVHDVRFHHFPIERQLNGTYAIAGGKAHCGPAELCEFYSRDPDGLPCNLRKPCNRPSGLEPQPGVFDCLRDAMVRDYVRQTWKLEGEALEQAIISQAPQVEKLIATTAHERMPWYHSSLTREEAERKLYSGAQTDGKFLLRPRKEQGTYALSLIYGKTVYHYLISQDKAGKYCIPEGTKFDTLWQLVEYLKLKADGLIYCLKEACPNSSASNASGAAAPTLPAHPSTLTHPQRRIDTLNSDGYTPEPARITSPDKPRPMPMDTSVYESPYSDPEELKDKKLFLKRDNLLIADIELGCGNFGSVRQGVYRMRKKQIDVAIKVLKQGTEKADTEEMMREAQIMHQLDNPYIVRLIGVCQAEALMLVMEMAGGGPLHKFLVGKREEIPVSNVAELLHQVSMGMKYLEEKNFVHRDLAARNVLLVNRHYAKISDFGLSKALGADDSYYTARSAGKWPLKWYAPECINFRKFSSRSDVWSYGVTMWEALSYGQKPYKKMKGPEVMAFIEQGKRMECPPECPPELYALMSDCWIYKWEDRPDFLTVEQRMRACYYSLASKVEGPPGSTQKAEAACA

| SMILES | assay | conditions | remaining binding |
| --- | --- | --- | --- |
| CN(C)c1nccc(-c2cnn3ncccc23)n1 | binding | 1 µM | 72% |
| COc1ncc2cc3ccccc3nc2c1C#N | cell-free assay, competition with immobilised ligand | 5 µM | 88% |
| Cc1nc(C2CCN(C(=O)c3ccc(OC(F)(F)F)cc3N)CC2)c2ncc(N3CCN(C)CC3)cc2n1 | cell-free assay, competition with immobilised ligand | 1 µM | 100% |
| O=C(NCC1CCOCC1)c1n[nH]cc1NC(=O)c1c(F)cccc1F | binding, competition with immobilised ligand | 1 µM | 100% |
| O=C(c1ccc(Nc2nccc(-c3cc4ccccc4s3)n2)cc1)N1CCC(N2CCCC2)CC1 | binding, competition with immobilised ligand | 1 µM | 15% |
| O=C(NCCCC1CCCCC1)c1ccc(CNC(=O)c2cnn(-c3ccccc3)c2C(F)(F)F)cc1 | cell-free assay, competition with immobilised ligand | 0.1 µM | 100% |
| c1cncc(-c2cccc(Nc3nccc(NC4CCCCC4)n3)c2)c1 | binding, competition with immobilised ligand | 10 µM | 91% |
| O=C(c1ccc(Nc2ncc(Cl)c(-c3ccc(Cl)s3)n2)cc1)N1CCC(N2CCCC2)CC1 | binding, competition with immobilised ligand | 1 µM | 23% |
| O=C(NCc1ncc(C(F)(F)F)cc1Cl)c1ccc2c(c1)C1(CCS(=O)(=O)CC1)[C@@H](C1CC1)N2S(=O)(=O)c1ccc(F)cc1 | cell-free assay, competition with immobilised ligand | 1 µM | 72% |
| C[C@H]1CCN(c2nccc(-c3cnn4ncccc34)n2)C1 | binding | 1 µM | 73% |
| N#Cc1ccccc1CSc1nnc2c(n1)[nH]c1ccccc12 | binding, competition with immobilised ligand | 10 µM | 78% |
| CN(c1nccc(-c2cnn3ncccc23)n1)C1CC1 | binding | 1 µM | 100% |
| C[C@@H]1CN(c2ccc3ncc(-c4ccc5[nH]nc(C6CC6)c5c4)n3n2)C[C@H](C)O1 | binding, competition with immobilised ligand | 50 nM | 100% |
| C[C@@H](c1cccc(C#N)c1)n1cc(Cl)cc(C(N)=O)c1=N | cell-free assay, competition with immobilised ligand | 1 µM | 84% |
| c1cnn2ncc(-c3ccnc(N4CCC45COC5)n3)c2c1 | binding | 1 µM | 80% |
| O=C(NCCCN1CCOCC1)c1ccc(Nc2nccc(-c3cc4ccccc4s3)n2)cc1 | binding, competition with immobilised ligand | 1 µM | 69% |
| C=CC(=O)N1CCC(C(=O)NCC(=O)N2CCN(c3nc(-c4cnc(N)nc4C(F)F)nc(N4CCOCC4)n3)CC2)CC1 | binding, competition with immobilised ligand | 1 µM | 100% |
| CSc1cccnc1N1CCN(Cc2nc3ccccc3[nH]2)CC1 | cell-free assay, competition with immobilised ligand | 1 µM | 99% |
| Cc1cnn2ncc(-c3ccnc(N(C)C)n3)c2c1 | binding | 1 µM | 100% |
| FC(F)(F)Oc1cccc(-c2cnc3ccc(-c4ccncc4)nn23)c1 | binding, competition with immobilised ligand | 5 µM | 69% |
| O=C(O)[C@H]1[C@H](Cn2nnc3ccccc3c2=O)CC[C@@H]1C(=O)c1ccc(OCCC2CCOCC2)cc1 | cell-free assay, competition with immobilised ligand | 1 µM | 100% |
| N[C@@H]1CCN(c2nccc(-c3cnn4ncccc34)n2)C1 | binding | 1 µM | 53% |
| CNC(=O)[C@@H]1CC[C@@H](n2c(-c3ccc4cnccc4c3)nc3ccc(C(=O)NCc4cccc(C(N)=O)c4)cc32)C1 | binding, competition with immobilised ligand | 1 µM | 100% |
| CN(C)c1ncc(F)c(-c2cnn3ncccc23)n1 | binding | 1 µM | 79% |
| Cc1cc(-n2nc(Cc3cc(F)cc(C(F)(F)F)c3)nc2C)ccc1C(N)=O | cell-free assay, competition with immobilised ligand | 1 µM | 82% |
